Screening data from PubChem BioAssay.
LMPTP block: blocks human LMPTP phosphatase. recombinant LMPTP-A, OMFP fluorogenic substrate, fluorescence intensity. inhibition, % at 20 µM. 360,000 tested, 0.22% active. AID 651560;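 active means compounds that cut the enzyme signal by at least half of the control window in the single-dose screen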;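 further: plate controls were DMSO wells with enzyme plus substrate for no effect and substrate without enzyme for full effect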
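Test system – LMPTP-A enzyme · Amount – LMPTP-A at 0.625 nM final in the reaction · Buffer or medium – Bis-Tris pH 6.0, DTT, detergent · Reagent – OMFP 400 µM · Doses – single 20 µM dose · Schedule – reaction 50 min, room temperature, dark · Detection – fluorescence intensity of OMFP turnover product · Evaluation – percent inhibition versus substrate-only and uninhibited controls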
SUMO1-SIM PPI: alters human SUMO1 binding to SIM partners; P63165; SUMO1 binding to a labelled peptide, TR-FRET, 1 h; 360,000 tested, 0.33% active; AID 602429; inhibition, % at 20 µM; in the data active means inhibition above about 37%
Scp1 inh: Scp-1 (human) phosphatase inhibition | Q9GZU7 | Recombinant Scp1, phosphopeptide, malachite green phosphate absorbance | inhibition, % at 20 µM | 340,000 tested, 0.88% active | AID 493091;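 active means inhibition above about 50% at 20 µM, limit read from the data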;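 further: plate controls were DMSO wells with enzyme for no effect and wells lacking enzyme for full effect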
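Test system: SCP-1 phosphatase catalytic domain, residues 76-261; measured by: colorimetric phosphate reagent with accelerator and stabiliser, absorbance at 630 nm; timing: enzyme reaction 45 min at room temperature, colour 5 min, stabilisation 30 min; also added: Phosphorylated 17-residue peptide substrate; compound dosing: one concentration, 20 µM, with 1.0% DMSO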
F508del corr: CFTR F508del correction in bronchial cells; 350,000 tested, 0.36% active; activity (quench increase), % at 7.58 µM; CFBE cells, YFP halide quenching; stimulated with forskolin plus potentiator P3; % fluorescence drop versus neutral controls;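 active means mean added fluorescence quench of at least 8% versus neutral control, with both replicates also reaching 8%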;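 further: cells transiently co-express mutant CFTR-F508del with the halide-sensitive YFP; corrector assay measuring rescue of mutant channel to the surface after 24 h compound exposure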
DNMT1 inh: blocks human DNA methyltransferase DNMT1 | P26358 | DNMT1 molecular beacon, Hinp1I cleavage, fluorescence | inhibition (reported as % activation of signal), % at 10 µM | 360,000 tested, 0.83% active | AID 588458; in the data active means inhibition above about 50%
Target sequence (P26358 504-1616 limits assumed): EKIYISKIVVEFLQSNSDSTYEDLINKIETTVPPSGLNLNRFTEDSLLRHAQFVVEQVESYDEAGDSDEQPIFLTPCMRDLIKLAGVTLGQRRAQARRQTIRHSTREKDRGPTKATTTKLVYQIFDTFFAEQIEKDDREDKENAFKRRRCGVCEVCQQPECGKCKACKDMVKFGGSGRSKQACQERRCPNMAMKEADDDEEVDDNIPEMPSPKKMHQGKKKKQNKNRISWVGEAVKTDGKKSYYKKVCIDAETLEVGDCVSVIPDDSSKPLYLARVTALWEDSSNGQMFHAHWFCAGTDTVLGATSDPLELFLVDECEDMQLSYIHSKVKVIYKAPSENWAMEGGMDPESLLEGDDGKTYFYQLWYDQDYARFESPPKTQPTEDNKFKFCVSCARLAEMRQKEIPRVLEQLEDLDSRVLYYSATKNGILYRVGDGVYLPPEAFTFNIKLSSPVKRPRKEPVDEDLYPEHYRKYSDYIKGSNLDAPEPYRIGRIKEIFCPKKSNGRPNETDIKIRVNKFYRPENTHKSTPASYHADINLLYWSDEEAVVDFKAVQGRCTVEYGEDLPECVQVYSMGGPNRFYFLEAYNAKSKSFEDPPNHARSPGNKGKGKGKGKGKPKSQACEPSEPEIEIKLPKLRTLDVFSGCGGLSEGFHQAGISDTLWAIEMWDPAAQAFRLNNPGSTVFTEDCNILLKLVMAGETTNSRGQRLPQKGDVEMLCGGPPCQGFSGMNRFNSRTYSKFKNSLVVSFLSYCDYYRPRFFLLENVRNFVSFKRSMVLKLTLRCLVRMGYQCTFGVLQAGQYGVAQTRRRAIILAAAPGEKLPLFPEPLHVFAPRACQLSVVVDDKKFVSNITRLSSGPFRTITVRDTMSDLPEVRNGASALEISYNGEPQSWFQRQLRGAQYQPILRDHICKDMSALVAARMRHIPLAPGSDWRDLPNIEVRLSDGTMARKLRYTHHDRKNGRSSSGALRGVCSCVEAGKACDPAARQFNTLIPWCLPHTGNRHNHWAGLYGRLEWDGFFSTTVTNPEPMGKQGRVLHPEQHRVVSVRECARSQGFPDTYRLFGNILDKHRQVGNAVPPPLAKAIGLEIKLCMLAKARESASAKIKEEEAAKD
STEP block: blocks human striatal-enriched tyrosine phosphatase | recombinant STEP, OMFP fluorogenic substrate, fluorescence | P54829 | inhibition, % at 20 µM | 360,000 tested, 0.25% active | AID 588621;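 active means inhibition at 20 µM, scaled per plate between control wells, above about 37%, limit read from the data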;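 further: 0% = DMSO with enzyme and substrate and 100% = substrate only without enzyme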
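System: isolated STEP enzyme; schedule: 20 min enzyme reaction at room temperature, protected from light; medium: Bis-Tris buffer pH 6.0, 2.5 mM DTT, 0.005% Tween 20; signal: fluorescence, 480/540 nm; dosing: single compound dose of 20 µM, 1% DMSO final; also added: OMFP substrate, 25 µM final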
Scp1 confirm: Scp-1 (human) inhibition, single-dose confirmed | shares compounds with Scp1 inh | recombinant SCP-1 catalytic domain, phosphate release, malachite green absorbance | inhibition, % at 20 µM | 2,500 tested, 61% active | AID 540281;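 further: plate controls were DMSO with enzyme for no effect and buffer wells lacking enzyme for full effect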
Scp-1 MG ctr: counter-screen for Scp-1 inhibitors: colorimetric interference; shares compounds with Scp1 inh; Colorimetric interference counterscreen, malachite green absorbance 630 nm; apparent inhibition (interference), % at 20 µM; 2,500 tested, under 10 active;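 further: compounds added after enzyme reaction finished so only phosphate colour detection is probed; plate controls were DMSO wells with completed Scp-1 reaction for no effect and substrate wells lacking enzyme for full effect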
Scp1 DSF: binds human Scp-1, shifting its melting temperature; shares compounds with Scp1 inh; Recombinant SCP1, Sypro Orange thermal shift Tm; thermal shift relative to vanadate control, % at 40 µM; 1,500 tested, 25% active; AID 540329;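 active means substances whose mean melting-temperature shift, as a percentage of the reference inhibitor's shift, reaches about 5.3%, limit read from the data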;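 further: 0% = Tm of DMSO wells and 100% = Tm with sodium orthovanadate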
* marks the source's active call; other numbers are inactive results; ! = a repeat was not active. The list is not random: actives were taken first. Their share in the collection is about 1.6%.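 How the source made its calls, unless noted: active means inhibition of at least 30% at 20 µM; inactive means the rest.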

Screening O=Nc1c(O)ccc2cc(S(=O)(=O)O)ccc12 returned LMPTP block -3, SUMO1-SIM PPI -5, Scp1 inh 36, DNMT1 inh 10 and STEP block 2.
Screening CC(Oc1cccc([N+](=O)[O-])c1)C(=O)NCCC1=CCCCC1 (stereo unspecified) returned LMPTP block 0, SUMO1-SIM PPI -18, Scp1 inh 59*, F508del corr -1, DNMT1 inh -5, STEP block 1, Scp1 confirm -13 and Scp-1 MG ctr -14.
Screening NCCCCCCNC(=O)[C@@H]1C[C@@H]2C(=O)N[C@@H](Cc3ccccc3)C(=O)N2[C@@H]1c1ccc(O)cc1 returned F508del corr -4.
`O=C(CCNS(=O)(=O)c1cccc(Cl)c1)OCC(=O)N1CCN(C(=O)c2ccco2)CC1` gave LMPTP block -1, SUMO1-SIM PPI 1, Scp1 inh 17, F508del corr -1, DNMT1 inh -2 and STEP block 1.
`COC(=O)C1CCN(C(=O)COC(=O)CNS(=O)(=O)c2ccc(SC)c([N+](=O)[O-])c2)CC1` gave LMPTP block 6, SUMO1-SIM PPI -30, Scp1 inh 74*, F508del corr 1, DNMT1 inh 24, STEP block 11, Scp1 confirm 43*, Scp-1 MG ctr -21 and Scp1 DSF -15.
O=C(c1cccc(F)c1)N1CC2(C1)[C@H](c1ccccc1)[C@H](CO)N2Cc1ccccn1 was read as F508del corr 0.
`Cc1ccc(C(=O)NNC(=O)c2ccc3ccccc3c2O)cc1` gave LMPTP block 1, SUMO1-SIM PPI 2, Scp1 inh 75*, F508del corr -3, DNMT1 inh -1, STEP block 11, Scp1 confirm 56*, Scp-1 MG ctr -26 and Scp1 DSF 2.
CCN1/C(=C\C(=S)Nc2ccccc2)Sc2ccccc21 was read as LMPTP block 1, SUMO1-SIM PPI -10, Scp1 inh -3, F508del corr 3, DNMT1 inh -4 and STEP block -2.
Screening Cc1noc(C)c1NC(=O)N(C)C[C@H]1OCCCC[C@@H](C)Oc2ccc(NC(=O)c3ccccc3)cc2C(=O)N([C@H](C)CO)C[C@H]1C returned F508del corr -1.
For CC1=CC(C)C2COC(c3ccc[n+](C)c3)C1C2C (stereo unspecified) the results were LMPTP block -1, SUMO1-SIM PPI -5, Scp1 inh 95*, DNMT1 inh 2, STEP block 0, Scp1 confirm -3 and Scp-1 MG ctr -10.
Screening COc1cc(OC)c2c(-c3cccc(-c4ccc(C#N)cc4)c3)cc(=O)oc2c1 returned LMPTP block 1, SUMO1-SIM PPI -6, Scp1 inh -1, F508del corr 1, DNMT1 inh 1 and STEP block 2.
CN1CCN(C(=O)C[C@H]2CC[C@H]3[C@@H](COc4ccc(NC(=O)c5cccs5)cc4C(=O)N3C)O2)CC1 was read as F508del corr -2.
`Cc1nnc(SCC2=C(C(=O)O)N3C(=O)C(NC(=O)Cn4nc(C(F)F)cc4C)C3SC2)s1` (stereo unspecified) gave LMPTP block -1, SUMO1-SIM PPI 11, Scp1 inh 70*, F508del corr 1, DNMT1 inh 27, STEP block 6, Scp1 confirm 52*, Scp-1 MG ctr -22 and Scp1 DSF 3.
For N#Cc1ccsc1NC(=O)COC(=O)CCS(=O)(=O)c1ccccc1 the results were LMPTP block 12, SUMO1-SIM PPI 18, Scp1 inh 50*, F508del corr -2, DNMT1 inh 17, STEP block -1, Scp1 confirm 69*, Scp-1 MG ctr -10 and Scp1 DSF 5.7*.
For Cc1ccc(C(=O)Nc2nnc(CC(=O)N/N=C/c3ccncc3)s2)cc1 the results were LMPTP block 14, SUMO1-SIM PPI 6, Scp1 inh -3, F508del corr -1, DNMT1 inh -8 and STEP block 6.
For O=C(COc1ncnc2sccc12)N1CCN(C(=O)c2ccco2)CC1 the results were LMPTP block 5, SUMO1-SIM PPI 47*, Scp1 inh 92*, F508del corr -4, DNMT1 inh 35, STEP block 7, Scp1 confirm 64*, Scp-1 MG ctr -20 and Scp1 DSF 2.
For COc1ccc(CNC(=O)Cn2ccc(NC(=O)OCc3ccccc3)nc2=O)cc1 the results were LMPTP block -1, SUMO1-SIM PPI 3, Scp1 inh 10, F508del corr 0, DNMT1 inh 2 and STEP block 0.
Cc1cccc(N2CCN(c3ccc(NC(=O)/C=C(/C(=O)O)c4ccccc4)cc3)CC2)c1 was read as LMPTP block -1, SUMO1-SIM PPI -1, Scp1 inh 58*, DNMT1 inh 0, STEP block 2, Scp1 confirm 72*, Scp-1 MG ctr -10 and Scp1 DSF -5.
`Cc1ccc(/C=C2\C(=O)ON=C2c2ccccc2)o1` gave LMPTP block -1, SUMO1-SIM PPI -6, Scp1 inh -5, F508del corr -1, DNMT1 inh 1 and STEP block -2.
`COc1ccc(S(=O)(=O)Nc2ccc3c(c2)C(=O)N([C@@H](C)CO)C[C@H](C)[C@H](CN(C)S(=O)(=O)c2c(C)noc2C)O3)cc1` gave F508del corr 1.
Screening O=C(O)c1ccccc1-c1c2cc(I)c(=O)c(I)c-2oc2c(I)c(O)c(I)cc12 returned LMPTP block 22, SUMO1-SIM PPI 69*, Scp1 inh 77*, F508del corr 8.7*!, DNMT1 inh 34, STEP block -75, Scp1 confirm 65*, Scp-1 MG ctr -23 and Scp1 DSF 164*.
For O=C(CSc1ccsc1[N+](=O)[O-])N1CCN(c2ccccc2)CC1 the results were LMPTP block 9, SUMO1-SIM PPI -19, Scp1 inh 64*, F508del corr -2, DNMT1 inh 41, STEP block 7, Scp1 confirm 76*, Scp-1 MG ctr -6 and Scp1 DSF 5.
